Results from article PMC8751737 (International journal of pharmaceutics, 2021).

Key:
Calu-3 [1] = experiment: Antiproliferative activity, CellTiter-Glo assay; format: cell-based, human; settings: read-out: IC50 (72 Hours) Calu-3, 72 h incubation, triplicate
In short: (§1)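 Cells were plated in 96-well plates and held 24 h at 37 °C in 5% CO2. Media with 10% FBS, 1% penicillin-streptomycin and 1% insulin were RPMI-1640 for BT474, EMEM for Calu-3 and Fibroblast Basal Medium for HLFs. Test compound or liposome was added at 0.001–100 μM for 72 h. Cells were PBS-washed before CellTiter-Glo luminescence. Triplicate runs; IC50 from dose-response plot.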

BT474 [2] = experiment: Antiproliferative activity, CellTiter-Glo assay; format: cell-based, human; settings: read-out: IC50 (72 Hours) BT474, 72 h incubation, triplicate
In short: as §1

[3] = system: non-cancerous lung fibroblast cells (HLFs); experiment: Antiproliferative activity, CellTiter-Glo assay; format: cell-based, human; settings: read-out: IC50 (72 Hours) HLFs, 72 h incubation, triplicate
In short: as §1

Calu-3 [4] = experiment: Apoptosis study; format: cell-based, human; settings: Calu-3, 3 μM, 12 h, annexin V-FITC/PI, n=3
In short: (§2)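 Cells were seeded at 2×10⁵ cells/mL in flasks and cultured 24 h. At 70% confluence they were exposed to 3 μM test compound in serum-free medium for 12 h. Cells were then trypsinized, washed in ice-cold PBS and resuspended in binding buffer at 2.5×10⁶ cells/mL. Staining with annexin V-FITC plus propidium iodide ran 15 min before flow cytometry.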

BT474 [5] = experiment: Apoptosis study; format: cell-based, human; settings: BT474, 3 μM, 12 h, annexin V-FITC/PI, n=3
In short: as §2

[6] = system: Calu-3 3D tumor spheroids; experiment: Antiproliferative activity in multicellular 3D tumor spheroid; format: cell-based, human; settings: read-out: 3D tumor spheroid IC50 (72 Hours) Calu-3, hanging drop spheroids, CellTiter-Glo 3D, mean ± SD, n=3
In short: (§3)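 Hanging-drop spheroids seeded at 500 cells/μL in 40 μL of medium and formed over 24 h at 37 °C, 5% CO2, humidified. Spheroids moved to round-bottom 96-well plates in serum-free medium and treated with test compound at 0.01–100 μM for 72 h at 37 °C. Viability read by CellTiter-Glo 3D luminescence, and IC50 derived from the dose-response.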

BT474 3D tumor spheroids = experiment: as above; format: cell-based, human; settings: read-out: 3D tumor spheroid IC50 (72 Hours) BT474, hanging drop spheroids, CellTiter-Glo 3D, mean ± SD, n=3
In short: as §3

MCF-7 3D tumor spheroids = experiment: as above; format: cell-based, human; settings: read-out: 3D tumor spheroid IC50 (72 Hours) MCF-7, hanging drop spheroids, CellTiter-Glo 3D, mean ± SD, n=3
In short: as §3

MCF-7 spheroids = experiment: In vitro tumor growth inhibition in 3D tumor spheroids; format: cell-based, human; settings: 3 μM, 5 days
In short: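 MCF-7 cells (40 μL at 125 cells/μL) grown as hanging-drop spheroids at 37 °C, 5% CO2, humidified, until about 100–200 μm, then moved to round-bottom 96-well plates (day zero). Treated with test compound at 3 μM, with untreated controls. Imaged for five consecutive days under a 4× objective, and volume calculated as 0.5 × length × width².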

Calu-3 bearing nude mice [7] = experiment: In vivo antitumor activity; design: species or system BALB/c nude mice; settings: intravenous, Dox-equivalent dose 6 mg kg−1 every four days, mean ± SD, n=5
In short: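 Male and female BALB/c nude mice (22–35 g) received 1×10⁷ Calu-3 cells in 100 μL culture medium subcutaneously in the right back. At 30–50 mm³ tumors, mice were randomized (n = 5/group). Dosing was intravenous every four days, with PBS as control. Tumor volume was measured every four days. Mice were killed at 38 days and tumors weighed.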

Calu-3 bearing nude mice [8] = experiment: Toxicity study; format: in vivo, BALB/c nude mice
In short: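 Same Calu-3 xenograft nude mice and intravenous dosing every four days, with a PBS control group. Body weight was recorded every four days during the efficacy study. At termination (38 days), heart, liver, spleen, kidney and lung tumor were formalin-fixed and paraffin-embedded. Sections of 5 μm were H&E-stained and examined microscopically by a toxicologist.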

COc1cccc2c1C(=O)c1c(O)c3c(c(O)c1C2=O)C[C@@](O)(C(=O)CO)C[C@@H]3O[C@H]1C[C@H](N)[C@H](O)[C@H](C)O1 [Free Dox, Doxorubicin]
IC50 (Calu-3 [1]): 158 ± 75 nM
IC50 (BT474 [2]): 399 ± 79 nM
IC50 [3]: 170 ± 82 nM
total percentage of apoptosis (Calu-3 [4]): 16.83%
total percentage of apoptosis (BT474 [5]): 35.49%
IC50 [6]: 745 ± 54 nM
IC50 (BT474 3D tumor spheroids): 845 ± 58 nM
IC50 (MCF-7 3D tumor spheroids): 548 ± 125 nM
inhibition of spheroid growth (MCF-7 spheroids): significant inhibition of spheroidal tumor growth
mean tumor size at 38 days after implantation (Calu-3 bearing nude mice [7]): 68.26 ± 25.89 mm^3
mean tumor weight at 38 days after implantation (Calu-3 bearing nude mice [7]): 162.8 ± 21.98 mg
body weight loss (Calu-3 bearing nude mice [8]; Dox-equivalent 6 mg kg−1 every four days, 38 days after tumor implantation): significant weight loss
histopathology of heart tissues (Calu-3 bearing nude mice [8]; H&E, at 38 days, compared to control group): some amount of vascular degeneration
histopathology of liver and kidneys (Calu-3 bearing nude mice [8]; H&E, at 38 days, compared to control group (PBS)): no apparent inflammatory reaction, structural modification, or pathological abnormalities
histopathology of spleen (Calu-3 bearing nude mice [8]; H&E, at 38 days, compared with control group): loss of lymphoid blue matter and deposition of red matter
